Assays:
Type in all cases: functional
SF-268 [1] = experiment: Growth inhibition of human SF-268 cells assessed as cell growth at 0.01 uM incubated for 48 hrs by sulforhodamine B assay relative to control; details: read-out: Activity
SF-295 = experiment: Growth inhibition of human SF-295 cells assessed as cell growth at 0.01 uM incubated for 48 hrs by sulforhodamine B assay relative to control; details: read-out: Activity
U-251 [2] = experiment: Growth inhibition of human U-251 cells assessed as cell growth at 0.01 uM incubated for 48 hrs by sulforhodamine B assay relative to control; details: read-out: Activity
SK-MEL-5 = experiment: Growth inhibition of human SK-MEL-5 cells assessed as cell growth at 0.01 uM incubated for 48 hrs by sulforhodamine B assay relative to control; details: read-out: Activity
NCI/ADR-RES [3] = experiment: Growth inhibition of human NCI/ADR-RES cells assessed as cell growth at 0.01 uM incubated for 48 hrs by sulforhodamine B assay relative to control; details: read-out: Activity
SK-OV-3 = experiment: Growth inhibition of human SK-OV-3 cells assessed as cell growth at 0.01 uM incubated for 48 hrs by sulforhodamine B assay relative to control; details: read-out: Activity
TK-10 = experiment: Growth inhibition of human TK-10 cells assessed as cell growth at 0.01 uM incubated for 48 hrs by sulforhodamine B assay relative to control; details: read-out: Activity
MCF7 = experiment: Growth inhibition of human MCF7 cells assessed as cell growth at 0.01 uM incubated for 48 hrs by sulforhodamine B assay relative to control; details: read-out: Activity
Hs-578T [4] = experiment: Growth inhibition of human Hs-578T cells assessed as cell growth at 0.01 uM incubated for 48 hrs by sulforhodamine B assay relative to control; details: read-out: Activity
NCI-H23 [5] = experiment: Growth inhibition of human NCI-H23 cells assessed as cell growth at 0.1 uM incubated for 48 hrs by sulforhodamine B assay relative to control; details: read-out: Activity
HCT-116 = experiment: Growth inhibition of human HCT-116 cells assessed as cell growth at 0.1 uM incubated for 48 hrs by sulforhodamine B assay relative to control; details: read-out: Activity
KM12 = experiment: Growth inhibition of human KM12 cells assessed as cell growth at 0.1 uM incubated for 48 hrs by sulforhodamine B assay relative to control; details: read-out: Activity
U-251 [6] = experiment: Growth inhibition of human U-251 cells assessed as cell growth at 0.1 uM incubated for 48 hrs by sulforhodamine B assay relative to control; details: read-out: Activity
PC-3 = experiment: Growth inhibition of human PC-3 cells assessed as cell growth at 0.1 uM incubated for 48 hrs by sulforhodamine B assay relative to control; details: read-out: Activity
K562 [7] = experiment: Growth inhibition of human K562 cells assessed as cell growth at 1 uM incubated for 48 hrs by sulforhodamine B assay relative to control; details: read-out: Activity
NCI-H23 [8] = experiment: Growth inhibition of human NCI-H23 cells assessed as cell growth at 1 uM incubated for 48 hrs by sulforhodamine B assay relative to control; details: read-out: Activity
SF-268 [9] = experiment: Growth inhibition of human SF-268 cells assessed as cell growth at 1 uM incubated for 48 hrs by sulforhodamine B assay relative to control; details: read-out: Activity
Malme-3M [10] = experiment: Growth inhibition of human Malme-3M cells assessed as cell growth at 1 uM incubated for 48 hrs by sulforhodamine B assay relative to control; details: read-out: Activity
NCI/ADR-RES [11] = experiment: Growth inhibition of human NCI/ADR-RES cells assessed as cell growth at 1 uM incubated for 48 hrs by sulforhodamine B assay relative to control; details: read-out: Activity
ACHN = experiment: Growth inhibition of human ACHN cells assessed as cell growth at 1 uM incubated for 48 hrs by sulforhodamine B assay relative to control; details: read-out: Activity
UO-31 = experiment: Growth inhibition of human UO-31 cells assessed as cell growth at 1 uM incubated for 48 hrs by sulforhodamine B assay relative to control; details: read-out: Activity
K562 [12] = experiment: Growth inhibition of human K562 cells assessed as cell growth at 100 uM incubated for 48 hrs by sulforhodamine B assay relative to control; details: read-out: Activity
NCI-H23 [13] = experiment: Growth inhibition of human NCI-H23 cells assessed as cell growth at 100 uM incubated for 48 hrs by sulforhodamine B assay relative to control; details: read-out: Activity
HCC 2998 = experiment: Growth inhibition of human HCC 2998 cells assessed as cell growth at 100 uM incubated for 48 hrs by sulforhodamine B assay relative to control; details: read-out: Activity
Summary of the method: (§1)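 NCI Developmental Therapeutics Program NCI60 panel. Compounds that were active in the 10 µM one-dose screen went on to dose–response testing. Growth at each concentration is expressed relative to untreated control (100%). GI50 (concentration giving 50% of maximal inhibition of proliferation) and TGI (concentration giving total growth inhibition) were derived from the curves.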

LOX IMVI = experiment: Growth inhibition of human LOX IMVI cells assessed as cell growth at 100 uM incubated for 48 hrs by sulforhodamine B assay relative to control; details: read-out: Activity
OVCAR-4 = experiment: Growth inhibition of human OVCAR-4 cells assessed as cell growth at 100 uM incubated for 48 hrs by sulforhodamine B assay relative to control; details: read-out: Activity
DU-145 = experiment: Growth inhibition of human DU-145 cells assessed as cell growth at 100 uM incubated for 48 hrs by sulforhodamine B assay relative to control; details: read-out: Activity; summary of the method: as §1
HOP-62 = experiment: Growth inhibition of human HOP-62 cells incubated for 48 hrs by sulforhodamine B assay
Summary of the method: (§2)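 NCI60 panel at the NCI Developmental Therapeutics Program. Only compounds active in the 10 µM screen went to dose-response testing. GI50, the concentration giving 50% of maximal inhibition of proliferation, and TGI, the concentration giving total growth inhibition, were derived from the dose-response curves.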

HOP-92 = experiment: Growth inhibition of human HOP-92 cells incubated for 48 hrs by sulforhodamine B assay; summary of the method: as §2
NCI-H322M = experiment: Growth inhibition of human NCI-H322M cells incubated for 48 hrs by sulforhodamine B assay; summary of the method: as §2
NCI-H460 = experiment: Growth inhibition of human NCI-H460 cells incubated for 48 hrs by sulforhodamine B assay; summary of the method: as §2
Malme-3M [14] = experiment: Growth inhibition of human Malme-3M cells incubated for 48 hrs by sulforhodamine B assay; summary of the method: as §2
SK-MEL-28 = experiment: Growth inhibition of human SK-MEL-28 cells incubated for 48 hrs by sulforhodamine B assay
Summary of the method: (§3)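 NCI DTP 60-line human tumour panel. Dose-response curves were run only for ligands active in the initial 10 µM screen. GI50 (concentration giving 50% of maximal inhibition of proliferation) and TGI (concentration giving total growth inhibition) were derived from these curves.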

OVCAR-8 = experiment: Growth inhibition of human OVCAR-8 cells incubated for 48 hrs by sulforhodamine B assay; summary of the method: as §3
Hs-578T [15] = experiment: Growth inhibition of human Hs-578T cells incubated for 48 hrs by sulforhodamine B assay; summary of the method: as §2
[16] = read-out: LC50 (the source's name)

`Nc1c(C(=O)Nc2ccccc2)sc2nc3c(cc12)CN(Cc1ccccc1)CC3` was tested. Which growth at 0.01 µM (SF-268 [1]) did it give?
Its growth at 0.01 µM is 91%.

What about the growth at 0.01 µM (SF-295) of the same compound?
The growth at 0.01 µM was 96%.

And the growth at 0.01 µM (U-251 [2])?
The growth at 0.01 µM was 98%.

What about the growth at 0.01 µM (SK-MEL-5) of the same compound?
The growth at 0.01 µM was 104%.

And the growth at 0.01 µM (NCI/ADR-RES [3])?
Its growth at 0.01 µM is 103%.

What about the growth at 0.01 µM (SK-OV-3) of the same compound?
Its growth at 0.01 µM is 97%.

What about the growth at 0.01 µM (TK-10) of the same compound?
Its growth at 0.01 µM is 93%.

And the growth at 0.01 µM (MCF7)?
The growth at 0.01 µM was 93%.

And the growth at 0.01 µM (Hs-578T [4])?
The growth at 0.01 µM was 88%.

What about the growth at 0.1 µM (NCI-H23 [5]) of the same compound?
The growth at 0.1 µM was 101%.

What about the growth at 0.1 µM (HCT-116) of the same compound?
Its growth at 0.1 µM is 92%.

And the growth at 0.1 µM (KM12)?
Its growth at 0.1 µM is 95%.

And the growth at 0.1 µM (U-251 [6])?
Its growth at 0.1 µM is 98%.

What about the growth at 0.1 µM (PC-3) of the same compound?
Its growth at 0.1 µM is 91%.

What about the growth at 1 µM (K562 [7]) of the same compound?
The growth at 1 µM was 88%.

What about the growth at 1 µM (NCI-H23 [8]) of the same compound?
The growth at 1 µM was 101%.

What about the growth at 1 µM (SF-268 [9]) of the same compound?
Its growth at 1 µM is 85%.

And the growth at 1 µM (Malme-3M [10])?
Its growth at 1 µM is 87%.

And the growth at 1 µM (NCI/ADR-RES [11])?
The growth at 1 µM was 98%.

What about the growth at 1 µM (ACHN) of the same compound?
The growth at 1 µM was 87%.

What about the growth at 1 µM (UO-31) of the same compound?
Its growth at 1 µM is 83%.

What about the growth at 100 µM (K562 [12]) of the same compound?
Its growth at 100 µM is 12%.

What about the growth at 100 µM (NCI-H23 [13]) of the same compound?
Its growth at 100 µM is 24%.

What about the growth at 100 µM (HCC 2998) of the same compound?
Its growth at 100 µM is 47%.

What about the growth at 100 µM (LOX IMVI) of the same compound?
The growth at 100 µM was 20%.

What about the growth at 100 µM (OVCAR-4) of the same compound?
The growth at 100 µM was -19%.

And the growth at 100 µM (DU-145)?
Its growth at 100 µM is 16%.

And the GI50 (HOP-62)?
Its GI50 is 4.11 µM.

What about the LC50 (HOP-62) of the same compound?
Its LC50 is > 100 µM.

And the TGI (HOP-62)?
The TGI was 33.3 µM.

And the GI50 (HOP-92)?
Its GI50 is 2.48 µM.

And the LC50 (concentration killing 50% of the starting cells) (HOP-92)?
The LC50 (concentration killing 50% of the starting cells) was > 100 µM.

What about the TGI (HOP-92) of the same compound?
Its TGI is 20.4 µM.

What about the GI50 (NCI-H322M) of the same compound?
The GI50 was > 100 µM.

And the TGI (NCI-H322M)?
Its TGI is > 100 µM.

What about the CC50 (NCI-H322M; [16]) of the same compound?
Its CC50 is > 100 µM.

And the GI50 (NCI-H460)?
The GI50 was 7.51 µM.

And the LC50 (NCI-H460)?
The LC50 was > 100 µM.

What about the TGI (NCI-H460) of the same compound?
The TGI was > 100 µM.

What about the GI50 (Malme-3M [14]) of the same compound?
Its GI50 is 3.8 µM.

What about the LC50 (Malme-3M [14]) of the same compound?
Its LC50 is > 100 µM.

What about the TGI (Malme-3M [14]) of the same compound?
The TGI was > 100 µM.

What about the GI50 (SK-MEL-28) of the same compound?
The GI50 was 23.2 µM.

What about the LC50 (SK-MEL-28) of the same compound?
The LC50 was > 100 µM.

And the TGI (SK-MEL-28)?
The TGI was > 100 µM.

What about the GI50 (OVCAR-8) of the same compound?
The GI50 was 16.8 µM.

And the TGI (OVCAR-8)?
Its TGI is > 100 µM.

What about the CC50 (OVCAR-8; [16]) of the same compound?
The CC50 was > 100 µM.

And the GI50 (Hs-578T [15])?
Its GI50 is 2.07 µM.

And the TGI (Hs-578T [15])?
The TGI was 7.55 µM.

And the CC50 (Hs-578T [15]; [16])?
Its CC50 is > 100 µM.
